Data: ChEMBL document CHEMBL4411265, “Bioactive Pentacyclic Triterpenes from the Root Bark Extract of Myrianthus arboreus, a Species Used Traditionally to Treat Type-2 Diabetes” (J Nat Prod, 2018)

How the values were obtained:
[1] = target: T1, Glucose-6-phosphatase catalytic subunit 1 (Rattus norvegicus) (UniProt P43428); assay: Inhibition of glucose-6-phosphatase in rat […] cells at MNTD using glucose-6-phosphate as substrate preincubated overnight followed by substrate addition and measured after 40 mins relative to control; type: cell-based
T1 sequence (whole entry): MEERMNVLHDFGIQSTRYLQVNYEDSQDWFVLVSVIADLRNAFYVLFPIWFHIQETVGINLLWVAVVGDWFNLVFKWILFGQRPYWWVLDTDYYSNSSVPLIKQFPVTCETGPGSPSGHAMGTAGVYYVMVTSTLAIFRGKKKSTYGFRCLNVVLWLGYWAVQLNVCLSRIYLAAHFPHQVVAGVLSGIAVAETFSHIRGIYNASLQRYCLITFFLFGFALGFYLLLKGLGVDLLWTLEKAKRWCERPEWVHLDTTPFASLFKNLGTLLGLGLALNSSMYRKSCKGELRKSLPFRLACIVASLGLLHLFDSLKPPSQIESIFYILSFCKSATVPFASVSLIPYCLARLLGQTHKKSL
Procedure, shortened: (§1)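 H4IIE rat hepatoma cells at 90% confluence treated overnight at maximal nontoxic concentration, 0.1% DMSO vehicle. Lysis in phosphate buffer with 0.05% Triton; lysate incubated with glucose-6-phosphate buffer 40 min at 37 °C. Released glucose read by glucose kit against standard curve, normalized to BCA protein; percent change from vehicle. Means of three experiments in triplicate.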

[2] = target: RAC-alpha serine/threonine-protein kinase (Rattus norvegicus) (UniProt P47196); assay: Activation of Akt in rat […] cells assessed as increase in ratio of phosphorylated Akt to total AKt level at MNTD after 18 hrs by Western blot analysis relative to control; type: cell-based
Procedure, shortened: (§2)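 Confluent H4IIE rat hepatoma cells (DMEM, 10% FBS) or HepG2 human hepatoma cells (DMEM/F12, 10% FBS) exposed 18 h to samples at maximal nontoxic concentration, 0.1% DMSO vehicle; RIPA lysates, 40 μg protein by SDS-PAGE, nitrocellulose blotting, 5% milk block. Antibodies against p-Akt Thr308/Akt, p-AMPKα Thr172/AMPK, p-GSK-3 Ser9/GSK-3, HRP secondary, ECL detection. Phospho/total ratio relative to DMSO; three independent passages.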

[3] = target: T2, Glycogen synthase kinase-3 (Homo sapiens) (UniProt P49840+P49841); assay: Activation of GSK3 phosphorylation in human HepG2 cells at MNTD after 18 hrs by Western blot analysis relative to control; type: cell-based; procedure, shortened: as §2
Rattus norvegicus = organism: Rattus norvegicus; assay: Activation of AMPK in rat […] cells assessed as increase AMPK phosphorylation at MNTD after 18 hrs by Western blot analysis relative to control; type: cell-based; procedure, shortened: as §2
[4] = target: T3, Glycogen [starch] synthase, liver (Homo sapiens) (UniProt P54840); assay: Activation of insulin-stimulated glycogen synthase in human HepG2 cells at MNTD using [U-14C]UDP glucose as substrate preincubated for 18 hrs followed by insulin stimulation and measured after 15 mins by beta-counting method relative to control; type: cell-based
T3 sequence (whole entry): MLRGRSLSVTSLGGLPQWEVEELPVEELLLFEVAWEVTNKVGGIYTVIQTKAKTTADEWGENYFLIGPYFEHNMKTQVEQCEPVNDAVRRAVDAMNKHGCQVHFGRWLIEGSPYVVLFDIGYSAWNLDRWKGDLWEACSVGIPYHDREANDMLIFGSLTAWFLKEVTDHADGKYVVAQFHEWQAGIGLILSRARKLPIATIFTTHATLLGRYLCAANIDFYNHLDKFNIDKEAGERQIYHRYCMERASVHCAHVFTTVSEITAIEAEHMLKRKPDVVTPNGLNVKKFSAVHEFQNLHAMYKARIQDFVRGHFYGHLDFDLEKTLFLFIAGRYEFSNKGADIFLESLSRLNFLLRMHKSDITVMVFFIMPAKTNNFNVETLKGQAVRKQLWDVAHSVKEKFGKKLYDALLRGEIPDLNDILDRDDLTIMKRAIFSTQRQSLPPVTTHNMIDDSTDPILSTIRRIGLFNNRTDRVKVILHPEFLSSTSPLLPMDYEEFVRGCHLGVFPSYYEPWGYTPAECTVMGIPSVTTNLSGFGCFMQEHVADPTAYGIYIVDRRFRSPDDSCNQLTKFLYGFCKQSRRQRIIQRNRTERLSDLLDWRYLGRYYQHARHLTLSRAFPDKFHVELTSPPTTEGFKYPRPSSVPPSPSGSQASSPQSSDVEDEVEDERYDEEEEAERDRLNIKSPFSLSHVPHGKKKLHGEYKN

[5] = target: T4, Glycogen [starch] synthase, liver (Homo sapiens, UniProt P54840); assay: Activation of insulin-stimulated glycogen synthase in human HepG2 cells using [U-14C]UDP glucose as substrate preincubated for 18 hrs followed by insulin stimulation and measured after 15 mins by beta-counting method; type: cell-based
T4 sequence (P54840 whole entry): T3 sequence (whole entry)

[6] = target: T5, Glucose-6-phosphatase catalytic subunit 1 (Rattus norvegicus, UniProt P43428); assay: Inhibition of glucose-6-phosphatase in rat H42E cells using glucose-6-phosphate as substrate preincubated overnight followed by substrate addition and measured after 40 mins; type: cell-based; procedure, shortened: as §1
T5 sequence (P43428 whole entry): T1 sequence (whole entry)

[7] = Solubility of the compound in DMSO; type: physicochemical
[8] = target: T2, Glycogen synthase kinase-3 (Homo sapiens); assay: Activation of GSK3 in human HepG2 cells assessed as increase in ratio of phosphorylated GSK3 to total GSK3 level at MNTD after 18 hrs by Western blot analysis relative to control; type: cell-based; procedure, shortened: as §2

RAC-alpha serine/threonine-protein kinase (Rattus norvegicus), sequence (P47196 whole entry): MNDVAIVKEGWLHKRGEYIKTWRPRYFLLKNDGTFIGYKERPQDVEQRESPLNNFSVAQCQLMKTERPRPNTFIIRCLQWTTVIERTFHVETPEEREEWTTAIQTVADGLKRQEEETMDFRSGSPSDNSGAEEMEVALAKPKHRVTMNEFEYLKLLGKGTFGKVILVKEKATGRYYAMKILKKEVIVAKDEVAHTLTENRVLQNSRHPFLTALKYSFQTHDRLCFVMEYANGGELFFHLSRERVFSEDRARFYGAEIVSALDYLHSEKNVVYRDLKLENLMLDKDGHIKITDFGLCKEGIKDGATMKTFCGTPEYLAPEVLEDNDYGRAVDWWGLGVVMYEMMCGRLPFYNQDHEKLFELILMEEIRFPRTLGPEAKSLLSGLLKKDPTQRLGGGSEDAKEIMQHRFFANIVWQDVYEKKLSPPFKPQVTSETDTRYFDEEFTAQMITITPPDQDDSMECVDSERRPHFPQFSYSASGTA
T2 sequence (P49840 whole entry, looked up): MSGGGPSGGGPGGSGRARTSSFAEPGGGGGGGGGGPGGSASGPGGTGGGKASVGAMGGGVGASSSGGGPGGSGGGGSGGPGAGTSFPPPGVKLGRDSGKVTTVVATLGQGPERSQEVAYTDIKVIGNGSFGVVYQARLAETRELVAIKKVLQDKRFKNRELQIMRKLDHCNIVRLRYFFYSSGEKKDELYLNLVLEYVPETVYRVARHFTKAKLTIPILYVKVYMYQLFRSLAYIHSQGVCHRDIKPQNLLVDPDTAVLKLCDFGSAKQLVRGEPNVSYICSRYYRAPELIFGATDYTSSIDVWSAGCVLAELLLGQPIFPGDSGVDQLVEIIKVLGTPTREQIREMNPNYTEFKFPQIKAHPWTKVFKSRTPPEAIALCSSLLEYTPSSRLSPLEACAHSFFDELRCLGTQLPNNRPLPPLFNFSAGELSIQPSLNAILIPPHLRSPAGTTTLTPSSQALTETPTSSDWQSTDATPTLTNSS
T2 sequence (P49841 whole entry, looked up): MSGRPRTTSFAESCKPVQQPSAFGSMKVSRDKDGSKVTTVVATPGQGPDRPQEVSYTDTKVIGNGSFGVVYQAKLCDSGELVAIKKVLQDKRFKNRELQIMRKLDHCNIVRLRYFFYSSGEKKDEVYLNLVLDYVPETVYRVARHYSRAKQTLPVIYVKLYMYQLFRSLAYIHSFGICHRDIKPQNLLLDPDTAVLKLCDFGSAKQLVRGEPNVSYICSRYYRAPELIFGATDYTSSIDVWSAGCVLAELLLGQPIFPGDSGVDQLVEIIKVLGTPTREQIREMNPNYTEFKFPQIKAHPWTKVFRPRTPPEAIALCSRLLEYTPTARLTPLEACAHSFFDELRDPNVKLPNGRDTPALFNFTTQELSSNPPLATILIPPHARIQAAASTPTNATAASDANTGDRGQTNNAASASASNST

| SMILES | inhibition [1] [%] | fold change (FC) [2] | fold change (FC) [3] | fold change (FC) (Rattus norvegicus) | fold change (FC) [4] | EC50 [5] [µM] | IC50 [6] [µM] | solubility [7] | fold change (FC) [8] |
| --- | --- | --- | --- | --- | --- | --- | --- | --- | --- |
| C[C@H]1[C@H](C)CC[C@]2(C(=O)O)CC[C@]3(C)C(=CC[C@@H]4[C@@]5(C)CC[C@H](O)C(C)(C)[C@@H]5CC[C@]43C)[C@H]12 | 18 to 32 | 2.2 to 4.8 | 2 | 2.2 to 3.5 | 1.5 to 3.5 | – | – | – | – |
| COc1cc(/C=C/C(=O)O[C@H]2[C@H](OC(C)=O)C[C@]3(C)[C@H]4CC=C5[C@H]6[C@](C(=O)O)(CC[C@@H](C)[C@@]6(C)O)CC[C@@]5(C)[C@]4(C)CC[C@H]3C2(C)C)ccc1O | 18 to 32 | 2.2 to 4.8 | 2 | 2.2 to 3.5 | 1.5 to 3.5 | 4.1 | 4.8 | – | – |
| CC[C@H](CC[C@@H](C)[C@H]1CC[C@H]2[C@@H]3CC=C4C[C@@H](O)CC[C@]4(C)[C@H]3CC[C@]12C)C(C)C [BETA-SITOSTEROL] | – | – | – | – | – | – | – | Insoluble | – |
| CC[C@H](/C=C/[C@@H](C)[C@H]1CC[C@H]2[C@@H]3CC=C4C[C@@H](O)CC[C@]4(C)[C@H]3CC[C@]12C)C(C)C [STIGMASTEROL] | – | – | – | – | – | – | – | Insoluble | – |
| NC(=O)c1ncn([C@@H]2O[C@H](CO)[C@@H](O)[C@H]2O)c1N | – | – | 2 | – | – | – | – | – | – |
| COc1cc(/C=C/C(=O)O[C@H]2[C@H](O)C[C@]3(C)[C@H]4CC=C5[C@H]6[C@](C(=O)O)(CC[C@@H](C)[C@@]6(C)O)CC[C@@]5(C)[C@]4(C)CC[C@H]3C2(C)C)ccc1O | 18 to 32 | 2.2 to 4.8 | – | 2.2 to 3.5 | 1.5 to 3.5 | – | – | – | 1.8 |
